The results in this text go back to ChEMBL document CHEMBL4364271, “Unveiling the Importance of Amide Protons in CSP:ComD Interactions in Streptococcus pneumoniae” (ACS Med Chem Lett, 2019).

pEC50: −log10 of the molar value. Calls of active or inactive are those of the source. The calls are words filed in the database; no cut-off is given here. Non-standard residues stand in square brackets, D forms with d. Residues, ends and D or L forms follow the SMILES beside them. NMeR = CN[C@@H](CCCNC(=N)N)C(=O)O; NMeF = CN[C@@H](Cc1ccccc1)C(=O)O; NMeI = CC[C@H](C)[C@H](NC)C(=O)O; NMeE = CN[C@@H](CCC(=O)O)C(=O)O; NMeD = CN[C@@H](CC(=O)O)C(=O)O; NMeL = CN[C@@H](CC(C)C)C(=O)O; NMeM = CN[C@@H](CCSC)C(=O)O Bounds are passed on as bounds.

Series [1] deals with Streptococcus pneumoniae D39. The series can be described thus: Agonist activity at ComD1 receptor in Streptococcus pneumoniae D39 harboring pcomX/lacZ reporter gene at 10 uM incubated for 30 mins by ONPG based beta-galactosidase assay relative to native CSP1. In outline:
(§1)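 Single-dose screen of synthetic peptide at 10 μM in wild-type reporter strains (D39 for ComD1, TIGR4 for ComD2) producing their own CSP and carrying lacZ under the comX promoter. β-gal activity in Miller units normalized to native CSP (CSP1 or CSP2, 100%); DMSO 0%. Triplicates over three separate trials.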

Series [2] is described as follows: Agonist activity at ComD2 receptor in Streptococcus pneumoniae TIGR4 harboring pcomX/lacZ reporter gene incubated for 30 mins by ONPG based beta-galactosidase assay. In outline: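 Dose-response in wild-type lacZ reporter strains (comX promoter; D39 for ComD1, TIGR4 for ComD2) producing native CSP. Peptides tested over a range of concentrations. β-gal read-out (Miller units) normalized to native CSP. EC50 reported with 95% confidence interval.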
(Reporter assays use an easily measured gene product as a stand-in for the process of interest.)

Series [3] can be described thus: Solubility of the compound in ammonium carbonate solution at pH 8. The settings on record: buffer. Format: physicochemical.
Series [4] has as its system Streptococcus pneumoniae TIGR4. The series can be described thus: Agonist activity at ComD2 receptor in Streptococcus pneumoniae TIGR4 harboring pcomX/lacZ reporter gene at 10 uM incubated for 30 mins by ONPG based beta-galactosidase assay relative to native CSP2. In outline:
as §1

The subject of series [5] is Streptococcus pneumoniae D39. Kind of series: Antagonist activity at ComD1 receptor in Streptococcus pneumoniae D39 harboring pcomX/lacZ reporter gene assessed as inhibiton of CSP1-stimulated maximum signal at 10 uM preincubated for 30 mins followed by 50 nM CSP1 addition by ONPG based beta-galactosidase assay relative to native CSP1. In outline: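 Inhibition screen: peptides at 10 μM against CSP1 50 nM (D39, ComD1) or CSP2 250 nM (TIGR4, ComD2), in comX-lacZ reporter strains. β-gal Miller units normalized to CSP alone (100%) and DMSO (0%). Triplicates over three separate trials.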

As to `CC[C@H](C)[C@H](NC(=O)[C@H](CCCNC(=N)N)NC(=O)[C@H](CCSC)NC(=O)[C@@H](N)CCC(=O)O)C(=O)N[C@@H](CO)C(=O)N[C@@H](CCCNC(=N)N)C(=O)N[C@H](C(=O)N[C@H](C(=O)N[C@@H](CC(C)C)C(=O)N[C@@H](CC(=O)O)C(=O)N[C@@H](Cc1ccccc1)C(=O)N[C@@H](CC(C)C)C(=O)N(C)[C@@H](Cc1ccccc1)C(=O)O)[C@@H](C)CC)[C@@H](C)CC` (H-EMRISRIILDFL[NMeF]-OH), in series [1], the result was inactive. The pEC50 (in general, −log10 of the EC50, conventionally taken in molar units) in series [2] is 7.57. Also, in series [3], the solubility result is “Insoluble”. In series [4], this molecule gave an Activity greater than 75%. Besides, in series [5], the inhibition entry is “inactive”.

As to `CC[C@H](C)[C@H](NC(=O)[C@H](CCCNC(=N)N)NC(=O)[C@H](CCSC)NC(=O)[C@@H](N)CCC(=O)O)C(=O)N[C@@H](CO)C(=O)N[C@@H](CCCNC(=N)N)C(=O)N[C@H](C(=O)N[C@H](C(=O)N[C@@H](CC(C)C)C(=O)N[C@@H](CC(=O)O)C(=O)N[C@@H](Cc1ccccc1)C(=O)N(C)[C@@H](CC(C)C)C(=O)N[C@@H](Cc1ccccc1)C(=O)O)[C@@H](C)CC)[C@@H](C)CC` (H-EMRISRIILDF[NMeL]F-OH), the outcome in series [1] and in series [4] was inactive. In addition, in series [3], the solubility entry is listed as “Insoluble”. Besides, the inhibition entry in series [5] is “inactive”.

Consider `CC[C@H](C)[C@H](NC(=O)[C@H](CCCNC(=N)N)NC(=O)[C@H](CCSC)NC(=O)[C@@H](N)CCC(=O)O)C(=O)N[C@@H](CO)C(=O)N[C@@H](CCCNC(=N)N)C(=O)N[C@H](C(=O)N[C@H](C(=O)N[C@@H](CC(C)C)C(=O)N[C@@H](CC(=O)O)C(=O)N(C)[C@@H](Cc1ccccc1)C(=O)N[C@@H](CC(C)C)C(=O)N[C@@H](Cc1ccccc1)C(=O)O)[C@@H](C)CC)[C@@H](C)CC` (H-EMRISRIILD[NMeF]LF-OH), for which the result in series [1] and in series [4] was inactive. Besides, the solubility result in series [3] is given as “Insoluble”. Also, the inhibition result in series [5] was “inactive”.

With `CC[C@H](C)[C@H](NC(=O)[C@H](CCCNC(=N)N)NC(=O)[C@H](CCSC)NC(=O)[C@@H](N)CCC(=O)O)C(=O)N[C@@H](CO)C(=O)N[C@@H](CCCNC(=N)N)C(=O)N[C@H](C(=O)N[C@H](C(=O)N[C@@H](CC(C)C)C(=O)N(C)[C@@H](CC(=O)O)C(=O)N[C@@H](Cc1ccccc1)C(=O)N[C@@H](CC(C)C)C(=O)N[C@@H](Cc1ccccc1)C(=O)O)[C@@H](C)CC)[C@@H](C)CC` (H-EMRISRIIL[NMeD]FLF-OH), the outcome in series [1] was inactive. The pEC50 in series [2] was 6.47. Besides, in series [3], the solubility entry is given as “Insoluble”. The Activity in series [4] is greater than 75%. In series [5], the inhibition result is “inactive”.

Consider `CC[C@H](C)[C@H](NC(=O)[C@H](CCCNC(=N)N)NC(=O)[C@H](CCSC)NC(=O)[C@@H](N)CCC(=O)O)C(=O)N[C@@H](CO)C(=O)N[C@@H](CCCNC(=N)N)C(=O)N[C@H](C(=O)N[C@H](C(=O)N(C)[C@@H](CC(C)C)C(=O)N[C@@H](CC(=O)O)C(=O)N[C@@H](Cc1ccccc1)C(=O)N[C@@H](CC(C)C)C(=O)N[C@@H](Cc1ccccc1)C(=O)O)[C@@H](C)CC)[C@@H](C)CC` (H-EMRISRII[NMeL]DFLF-OH), for which the outcome in series [1] and in series [4] was inactive. Further, in series [3], the solubility entry was “Insoluble”. Moreover, the inhibition result in series [5] is “inactive”.

Take `CC[C@H](C)[C@H](NC(=O)[C@H](CCCNC(=N)N)NC(=O)[C@H](CCSC)NC(=O)[C@@H](N)CCC(=O)O)C(=O)N[C@@H](CO)C(=O)N[C@@H](CCCNC(=N)N)C(=O)N[C@H](C(=O)N(C)[C@H](C(=O)N[C@@H](CC(C)C)C(=O)N[C@@H](CC(=O)O)C(=O)N[C@@H](Cc1ccccc1)C(=O)N[C@@H](CC(C)C)C(=O)N[C@@H](Cc1ccccc1)C(=O)O)[C@@H](C)CC)[C@@H](C)CC` (H-EMRISRI[NMeI]LDFLF-OH): the outcome in series [1] and in series [4] was inactive. Besides, in series [3], the solubility result is recorded as “Insoluble”. Further, the inhibition entry in series [5] was “inactive”.

Regarding `CC[C@H](C)[C@H](NC(=O)[C@H](CCCNC(=N)N)NC(=O)[C@H](CCSC)NC(=O)[C@@H](N)CCC(=O)O)C(=O)N[C@@H](CO)C(=O)N[C@@H](CCCNC(=N)N)C(=O)N(C)[C@H](C(=O)N[C@H](C(=O)N[C@@H](CC(C)C)C(=O)N[C@@H](CC(=O)O)C(=O)N[C@@H](Cc1ccccc1)C(=O)N[C@@H](CC(C)C)C(=O)N[C@@H](Cc1ccccc1)C(=O)O)[C@@H](C)CC)[C@@H](C)CC` (H-EMRISR[NMeI]ILDFLF-OH), the outcome in series [1] was inactive. The pEC50 in series [2] is less than 6.00. Further, in series [3], the solubility result is reported as “Insoluble”. In series [4], this molecule registered an Activity greater than 75%. Besides, the inhibition entry in series [5] was “inactive”.

`CC[C@H](C)[C@@H](C(=O)N[C@@H](CC(C)C)C(=O)N[C@@H](CCC(N)=O)C(=O)N[C@@H](CCCNC(=N)N)C(=O)O)N(C)C(=O)[C@H](Cc1ccccc1)NC(=O)[C@H](CC(=O)O)NC(=O)[C@H](CCCNC(=N)N)NC(=O)[C@H](Cc1ccccc1)NC(=O)[C@H](Cc1ccccc1)NC(=O)[C@H](CCCCN)NC(=O)[C@H](CO)NC(=O)[C@H](CC(C)C)NC(=O)[C@H](CCCNC(=N)N)NC(=O)[C@H](CCSC)NC(=O)[C@@H](N)CCC(=O)O` (H-EMRLSKFFRDF[NMeI]LQR-OH): the outcome in series [1] and in series [4] was inactive.

In the case of `CC[C@H](C)[C@H](NC(=O)[C@H](Cc1ccccc1)N(C)C(=O)[C@H](CC(=O)O)NC(=O)[C@H](CCCNC(=N)N)NC(=O)[C@H](Cc1ccccc1)NC(=O)[C@H](Cc1ccccc1)NC(=O)[C@H](CCCCN)NC(=O)[C@H](CO)NC(=O)[C@H](CC(C)C)NC(=O)[C@H](CCCNC(=N)N)NC(=O)[C@H](CCSC)NC(=O)[C@@H](N)CCC(=O)O)C(=O)N[C@@H](CC(C)C)C(=O)N[C@@H](CCC(N)=O)C(=O)N[C@@H](CCCNC(=N)N)C(=O)O` (H-EMRLSKFFRD[NMeF]ILQR-OH), the outcome in series [1] was inactive. The same molecule showed a pEC50 in series [2] of less than 6.00. In addition, in series [4], the Activity was greater than 75%.

Turning to `CC[C@H](C)[C@H](NC(=O)[C@H](Cc1ccccc1)NC(=O)[C@H](CC(=O)O)NC(=O)[C@H](CCCNC(=N)N)N(C)C(=O)[C@H](Cc1ccccc1)NC(=O)[C@H](Cc1ccccc1)NC(=O)[C@H](CCCCN)NC(=O)[C@H](CO)NC(=O)[C@H](CC(C)C)NC(=O)[C@H](CCCNC(=N)N)NC(=O)[C@H](CCSC)NC(=O)[C@@H](N)CCC(=O)O)C(=O)N[C@@H](CC(C)C)C(=O)N[C@@H](CCC(N)=O)C(=O)N[C@@H](CCCNC(=N)N)C(=O)O` (H-EMRLSKFF[NMeR]DFILQR-OH), the result in series [1] and in series [4] was inactive.

With `CC[C@H](C)[C@H](NC(=O)[C@H](CCCNC(=N)N)NC(=O)[C@H](CO)NC(=O)[C@@H](NC(=O)[C@H](CCCNC(=N)N)N(C)C(=O)[C@H](CCSC)NC(=O)[C@@H](N)CCC(=O)O)[C@@H](C)CC)C(=O)N[C@H](C(=O)N[C@@H](CC(C)C)C(=O)N[C@@H](CC(=O)O)C(=O)N[C@@H](Cc1ccccc1)C(=O)N[C@@H](CC(C)C)C(=O)N[C@@H](Cc1ccccc1)C(=O)O)[C@@H](C)CC` (H-EM[NMeR]ISRIILDFLF-OH), the result in series [1] and in series [4] was inactive. Further, in series [3], the solubility result is reported as “Insoluble”. Further, in series [5], the inhibition entry was “inactive”.

As to `CC[C@H](C)[C@H](NC(=O)[C@H](Cc1ccccc1)NC(=O)[C@H](CC(=O)O)NC(=O)[C@H](CCCNC(=N)N)NC(=O)[C@H](Cc1ccccc1)NC(=O)[C@H](Cc1ccccc1)NC(=O)[C@H](CCCCN)NC(=O)[C@H](CO)NC(=O)[C@H](CC(C)C)NC(=O)[C@H](CCCNC(=N)N)N(C)C(=O)[C@H](CCSC)NC(=O)[C@@H](N)CCC(=O)O)C(=O)N[C@@H](CC(C)C)C(=O)N[C@@H](CCC(N)=O)C(=O)N[C@@H](CCCNC(=N)N)C(=O)O` (H-EM[NMeR]LSKFFRDFILQR-OH), the result in series [1] and in series [4] was inactive.

`CC[C@H](C)[C@H](NC(=O)[C@H](Cc1ccccc1)NC(=O)[C@H](CC(=O)O)NC(=O)[C@H](CCCNC(=N)N)NC(=O)[C@H](Cc1ccccc1)NC(=O)[C@H](Cc1ccccc1)NC(=O)[C@H](CCCCN)NC(=O)[C@H](CO)NC(=O)[C@H](CC(C)C)NC(=O)[C@H](CCCNC(=N)N)NC(=O)[C@H](CCSC)N(C)C(=O)[C@@H](N)CCC(=O)O)C(=O)N[C@@H](CC(C)C)C(=O)N[C@@H](CCC(N)=O)C(=O)N[C@@H](CCCNC(=N)N)C(=O)O` (H-E[NMeM]RLSKFFRDFILQR-OH): the outcome in series [1] and in series [4] was inactive.

As to `CC[C@H](C)[C@H](NC(=O)[C@H](Cc1ccccc1)NC(=O)[C@H](CC(=O)O)NC(=O)[C@H](CCCNC(=N)N)NC(=O)[C@H](Cc1ccccc1)NC(=O)[C@H](Cc1ccccc1)NC(=O)[C@H](CCCCN)NC(=O)[C@H](CO)NC(=O)[C@H](CC(C)C)NC(=O)[C@H](CCCNC(=N)N)NC(=O)[C@H](CCSC)NC(=O)[C@H](CCC(=O)O)NC)C(=O)N[C@@H](CC(C)C)C(=O)N[C@@H](CCC(N)=O)C(=O)N[C@@H](CCCNC(=N)N)C(=O)O` (H-[NMeE]MRLSKFFRDFILQR-OH), the result in series [1] and in series [4] was inactive.

In series [2], H-EMRISRIILDFLF-OH had a pEC50 of 7.11.

In series [2], H-EMRISRIILDFLFLRKK-OH gave a pEC50 of 7.29.
